In brackets after ≈: the same amount, converted by molar mass.
Legend:
Assay type in all cases: functional
[1] = tested on: Enterococcus faecium; assay: Antibacterial activity against Enterococcus faecium 08-2 after 18 to 24 hrs by twofold serial dilution method
How it was run: (§1)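 MIC determined by the standard twofold serial dilution method on agar media, screening against Gram-positive and Gram-negative strains. Levofloxacin and gemifloxacin were run alongside as reference drugs.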

[2] = tested on: Streptococcus pneumoniae; assay: Antibacterial activity against Streptococcus pneumoniae 08-4 after 18 to 24 hrs by twofold serial dilution method; how it was run: as §1
[3] = tested on: Pseudomonas aeruginosa; assay: Antibacterial activity against Pseudomonas aeruginosa 09-33 after 18 to 24 hrs by twofold serial dilution method; how it was run: as §1
[4] = tested on: Pseudomonas aeruginosa; assay: Antibacterial activity against Pseudomonas aeruginosa 09-32 after 18 to 24 hrs by twofold serial dilution method; how it was run: as §1
[5] = tested on: Escherichia coli; assay: Antibacterial activity against Escherichia coli 08-22 after 18 to 24 hrs by twofold serial dilution method; how it was run: as §1
[6] = tested on: Staphylococcus epidermidis; assay: Antibacterial activity against methicillin-sensitive Staphylococcus epidermidis 09-3 after 18 to 24 hrs by twofold serial dilution method
How it was run: (§2)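 Standard twofold serial agar dilution method on agar media for MIC determination. Screened against representative Gram-positive and Gram-negative strains. Levofloxacin and GMFX served as control drugs.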

[7] = tested on: Klebsiella pneumoniae; assay: Antibacterial activity against Klebsiella pneumoniae 09-21 after 18 to 24 hrs by twofold serial dilution method; how it was run: as §1
[8] = tested on: Staphylococcus epidermidis; assay: Antibacterial activity against methicillin-sensitive Staphylococcus epidermidis 09-6 after 18 to 24 hrs by twofold serial dilution method; how it was run: as §2
[9] = tested on: Staphylococcus epidermidis; assay: Antibacterial activity against methicillin-resistant Staphylococcus epidermidis 09-3 after 18 to 24 hrs by twofold serial dilution method; how it was run: as §2
[10] = tested on: Enterococcus faecium; assay: Antibacterial activity against Enterococcus faecium 08-7 after 18 to 24 hrs by twofold serial dilution method; how it was run: as §1
[11] = tested on: Staphylococcus aureus; assay: Antibacterial activity against methicillin-resistant Staphylococcus aureus 08-1 after 18 to 24 hrs by twofold serial dilution method; how it was run: as §2
[12] = tested on: Staphylococcus epidermidis; assay: Antibacterial activity against methicillin-resistant Staphylococcus epidermidis 09-2 after 18 to 24 hrs by twofold serial dilution method; how it was run: as §2
[13] = tested on: Pseudomonas aeruginosa; assay: Antibacterial activity against Pseudomonas aeruginosa ATCC 27853 after 18 to 24 hrs by twofold serial dilution method; how it was run: as §1
[14] = tested on: Escherichia coli; assay: Antibacterial activity against Escherichia coli 08-21 after 18 to 24 hrs by twofold serial dilution method; how it was run: as §1
[15] = tested on: Pseudomonas aeruginosa; assay: Antibacterial activity against Pseudomonas aeruginosa 09-34 after 18 to 24 hrs by twofold serial dilution method; how it was run: as §1
[16] = tested on: Klebsiella pneumoniae; assay: Antibacterial activity against Klebsiella pneumoniae 09-23 after 18 to 24 hrs by twofold serial dilution method; how it was run: as §1
[17] = tested on: Pseudomonas aeruginosa; assay: Antibacterial activity against Pseudomonas aeruginosa 09-35 after 18 to 24 hrs by twofold serial dilution method; how it was run: as §1
[18] = tested on: Staphylococcus aureus; assay: Antibacterial activity against Staphylococcus aureus ATCC […] after 18 to 24 hrs by twofold serial dilution method; how it was run: as §1
[19] = tested on: Escherichia coli; assay: Antibacterial activity against Escherichia coli ATCC 25922 after 18 to 24 hrs by twofold serial dilution method; how it was run: as §1
[20] = tested on: Staphylococcus epidermidis; assay: Antibacterial activity against methicillin-resistant Staphylococcus epidermidis 09-4 after 18 to 24 hrs by twofold serial dilution method; how it was run: as §2
[21] = tested on: Enterococcus faecalis; assay: Antibacterial activity against Enterococcus faecalis 08-10 after 18 to 24 hrs by twofold serial dilution method; how it was run: as §1
[22] = tested on: Streptococcus pneumoniae; assay: Antibacterial activity against Streptococcus pneumoniae 08-2 after 18 to 24 hrs by twofold serial dilution method; how it was run: as §1
[23] = tested on: Klebsiella pneumoniae; assay: Antibacterial activity against Klebsiella pneumoniae 09-22 after 18 to 24 hrs by twofold serial dilution method; how it was run: as §1
[24] = tested on: Staphylococcus aureus; assay: Antibacterial activity against methicillin-sensitive Staphylococcus aureus 08-2 after 18 to 24 hrs by twofold serial dilution method; how it was run: as §2
[25] = tested on: Enterococcus faecalis; assay: Antibacterial activity against Enterococcus faecalis 08-12 after 18 to 24 hrs by twofold serial dilution method; how it was run: as §1

Structure (SMILES)	MIC [1]	MIC [2]	MIC [3]	MIC [4]	MIC [5]	MIC [6]	MIC [7]	MIC [8]	MIC [9]	MIC [10]	MIC [11]	MIC [12]	MIC [13]	MIC [14]	MIC [15]	MIC [16]	MIC [17]	MIC [18]	MIC [19]	MIC [20]	further results
CO/N=C1\CN(c2c(F)cc3c(=O)c(C(=O)O)cn(C4CC4)c3c2F)CC1/C(N)=N\OC (stereo not given)	> 128 µg/mL	4 µg/mL (≈ 8.9 µM)	> 128 µg/mL	8 µg/mL (≈ 17.8 µM)	> 128 µg/mL	0.125 µg/mL (≈ 0.278 µM)	> 128 µg/mL	0.25 µg/mL (≈ 0.556 µM)	0.25 µg/mL (≈ 0.556 µM)	64 µg/mL (≈ 142 µM)	0.25 µg/mL (≈ 0.556 µM)	0.125 µg/mL (≈ 0.278 µM)	4 µg/mL (≈ 8.9 µM)	> 128 µg/mL	> 128 µg/mL	> 128 µg/mL	8 µg/mL (≈ 17.8 µM)	0.125 µg/mL (≈ 0.278 µM)	128 µg/mL (≈ 285 µM)	0.25 µg/mL (≈ 0.556 µM)	MIC [21]: > 128 µg/mL; MIC [22]: 16 µg/mL (≈ 35.6 µM); MIC [23]: 0.25 µg/mL (≈ 0.556 µM); MIC [24]: 0.25 µg/mL (≈ 0.556 µM); MIC [25]: > 128 µg/mL
CCO/N=C1\CN(c2c(F)cc3c(=O)c(C(=O)O)cn(C4CC4)c3c2F)CC1/C(N)=N\OC (stereo not given)	> 128 µg/mL	0.25 µg/mL (≈ 0.539 µM)	> 128 µg/mL	16 µg/mL (≈ 34.5 µM)	> 128 µg/mL	0.25 µg/mL (≈ 0.539 µM)	> 128 µg/mL	0.25 µg/mL (≈ 0.539 µM)	0.125 µg/mL (≈ 0.27 µM)	0.25 µg/mL (≈ 0.539 µM)	0.25 µg/mL (≈ 0.539 µM)	0.25 µg/mL (≈ 0.539 µM)	8 µg/mL (≈ 17.3 µM)	> 128 µg/mL	> 128 µg/mL	> 128 µg/mL	16 µg/mL (≈ 34.5 µM)	0.125 µg/mL (≈ 0.27 µM)	64 µg/mL (≈ 138 µM)	0.5 µg/mL (≈ 1.08 µM)	MIC [21]: 32 µg/mL (≈ 69 µM); MIC [22]: 32 µg/mL (≈ 69 µM); MIC [23]: 0.25 µg/mL (≈ 0.539 µM); MIC [24]: 0.125 µg/mL (≈ 0.27 µM); MIC [25]: > 128 µg/mL
CCO/N=C(/N)C1CN(c2c(F)cc3c(=O)c(C(=O)O)cn(C4CC4)c3c2F)C/C1=N\OC (stereo not given)	> 128 µg/mL	1 µg/mL (≈ 2.16 µM)	> 128 µg/mL	> 128 µg/mL	> 128 µg/mL	0.06 µg/mL (≈ 0.129 µM)	> 128 µg/mL	0.06 µg/mL (≈ 0.129 µM)	0.06 µg/mL (≈ 0.129 µM)	> 128 µg/mL	0.06 µg/mL (≈ 0.129 µM)	0.06 µg/mL (≈ 0.129 µM)	> 128 µg/mL	> 128 µg/mL	> 128 µg/mL	> 128 µg/mL	> 128 µg/mL	0.06 µg/mL (≈ 0.129 µM)	> 128 µg/mL	0.06 µg/mL (≈ 0.129 µM)	MIC [21]: > 128 µg/mL; MIC [22]: 32 µg/mL (≈ 69 µM); MIC [23]: 2 µg/mL (≈ 4.32 µM); MIC [24]: 0.06 µg/mL (≈ 0.129 µM); MIC [25]: > 128 µg/mL
CO/N=C1\CN(c2c(F)cc3c(=O)c(C(=O)O)cn(CCF)c3c2F)CC1/C(N)=N\O (stereo not given)	> 128 µg/mL	> 128 µg/mL	> 128 µg/mL	> 128 µg/mL	> 128 µg/mL	0.5 µg/mL (≈ 1.13 µM)	> 128 µg/mL	1 µg/mL (≈ 2.27 µM)	1 µg/mL (≈ 2.27 µM)	> 128 µg/mL	1 µg/mL (≈ 2.27 µM)	> 128 µg/mL	> 128 µg/mL	> 128 µg/mL	> 128 µg/mL	> 128 µg/mL	> 128 µg/mL	1 µg/mL (≈ 2.27 µM)	> 128 µg/mL	0.5 µg/mL (≈ 1.13 µM)	MIC [21]: > 128 µg/mL; MIC [22]: 1 µg/mL (≈ 2.27 µM); MIC [23]: > 128 µg/mL; MIC [24]: > 128 µg/mL; MIC [25]: > 128 µg/mL
CCO/N=C1\CN(c2c(F)cc3c(=O)c(C(=O)O)cn(CCF)c3c2F)CC1/C(N)=N\O (stereo not given)	> 128 µg/mL	0.5 µg/mL (≈ 1.1 µM)	> 128 µg/mL	16 µg/mL (≈ 35.1 µM)	> 128 µg/mL	0.5 µg/mL (≈ 1.1 µM)	> 128 µg/mL	0.5 µg/mL (≈ 1.1 µM)	0.5 µg/mL (≈ 1.1 µM)	> 128 µg/mL	0.5 µg/mL (≈ 1.1 µM)	4 µg/mL (≈ 8.78 µM)	8 µg/mL (≈ 17.6 µM)	> 128 µg/mL	> 128 µg/mL	> 128 µg/mL	16 µg/mL (≈ 35.1 µM)	0.5 µg/mL (≈ 1.1 µM)	128 µg/mL (≈ 281 µM)	0.5 µg/mL (≈ 1.1 µM)	MIC [21]: 4 µg/mL (≈ 8.78 µM); MIC [22]: 4 µg/mL (≈ 8.78 µM); MIC [23]: 4 µg/mL (≈ 8.78 µM); MIC [24]: 0.5 µg/mL (≈ 1.1 µM); MIC [25]: > 128 µg/mL
CO/N=C1\CN(c2c(F)cc3c(=O)c(C(=O)O)cn(CCF)c3c2F)CC1/C(N)=N\OC (stereo not given)	> 128 µg/mL	2 µg/mL (≈ 4.39 µM)	> 128 µg/mL	64 µg/mL (≈ 141 µM)	> 128 µg/mL	0.25 µg/mL (≈ 0.549 µM)	> 128 µg/mL	0.25 µg/mL (≈ 0.549 µM)	0.125 µg/mL (≈ 0.274 µM)	> 128 µg/mL	0.125 µg/mL (≈ 0.274 µM)	2 µg/mL (≈ 4.39 µM)	32 µg/mL (≈ 70.3 µM)	> 128 µg/mL	> 128 µg/mL	> 128 µg/mL	64 µg/mL (≈ 141 µM)	0.125 µg/mL (≈ 0.274 µM)	128 µg/mL (≈ 281 µM)	0.125 µg/mL (≈ 0.274 µM)	MIC [21]: 64 µg/mL (≈ 141 µM); MIC [22]: 4 µg/mL (≈ 8.78 µM); MIC [23]: 4 µg/mL (≈ 8.78 µM); MIC [24]: 0.25 µg/mL (≈ 0.549 µM); MIC [25]: > 128 µg/mL
